Reference: ChEMBL document CHEMBL4622968, “Discovery of [1,2,4]triazolo[4,3-a]pyridines as potent Smoothened inhibitors targeting the Hedgehog pathway with improved antitumor activity in vivo” (Bioorg Med Chem, 2020)
The source made the active and inactive calls. The calls are words filed in the database; no cut-off is given here.

Key:
U-251 = experiment: Antiproliferation activity against human U251 cells assessed as reduction in cell viability incubated for 72 hrs by MTT assay; assay type: functional, cell-based; details: U-251, 72 h
Procedure, shortened: (§1)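 MTT assay. Cells were plated overnight and exposed to a range of concentrations for 72 h. MTT was then added for 4 h and absorbance read at 570 nm. Inhibition% = [(control − compound)/(control − blank)] × 100. IC50 was fitted from the curves. Mean ± S.D. of 3–5 separate experiments. RPMI 1640 + 10% FBS; MCF10A in DMEM/F12 with 5% horse serum, EGF, hydrocortisone, insulin and cholera toxin.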

MDA-MB-468 [1] = experiment: Inhibition of hedgehog pathway in human MDA-MB-468 cells assessed as decrease in Smo protein levels in cilia at 28 uM incubated for 24 hrs by immunostaining based confocal microscopic analysis; assay type: cell-based
Procedure, shortened: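 MDA-MB-468 cells were treated at 28 μM for 24 h with or without SAG. Cilia were immunostained for acetylated α-tubulin and Smo and imaged by confocal microscopy. Comparisons were made against DMSO and against SAG alone.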

MDA-MB-468 [2] = experiment: Induction of cell cycle arrest in human MDA-MB-468 cells assessed as cell accumulation at G0/G1 phase at 14 uM incubated for 48 hrs by propidium iodide staining-based flow cytometric analysis (reference value: 38.94 %); assay type: functional
Procedure, shortened: (§2)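 Cells were seeded at 1.2×10^5 per well and treated for 48 h (MDA-MB-468: 14, 28, 56 μM). Cells were fixed in 75% ethanol at −20 °C overnight, stained with PI and analysed by flow cytometry. Mean ± S.D. of three independent experiments versus DMSO.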

MDA-MB-468 [3] = experiment: Induction of apoptosis in human MDA-MB-468 cells assessed as late apoptotic cells at 56 uM incubated for 48 hrs by annexin-V-FITC staining based flow cytometric method (reference value: 0.99 %); assay type: functional
MDA-MB-468 [4] = experiment: Induction of apoptosis in human MDA-MB-468 cells assessed as live cells at 56 uM incubated for 48 hrs by annexin-V-FITC staining based flow cytometric method (reference value: 98.5 %); assay type: functional
T47D = experiment: Antiproliferation activity against human T47D cells assessed as reduction in cell viability incubated for 72 hr by MTT assay; assay type: functional, cell-based; procedure, shortened: as §1
[5] = Acute toxicity in Kunming mouse assessed as mortality at 5226 mg/kg, ig observed for 14 days relative to control; assay type: organism-based; details: in vivo, po, read-out: Activity
Procedure, shortened: (§3)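 Kunming mice, groups of 5 female and 5 male per dose, dosed once by gavage at graded doses; mortality recorded over 14 days as dead/treated and percent. LD50 derived by improved Karber's method: LD50 = lg^-1[xm − i(ΣP − 0.5)], xm log of maximal dose, i log ratio of neighbouring doses; 95% confidence intervals given.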

HeLa = experiment: Antiproliferation activity against human HeLa cells assessed as reduction in cell viability incubated for 72 hrs by MTT assay; assay type: functional, cell-based; procedure, shortened: as §1
AN3-CA = experiment: Antiproliferation activity against human AN3CA cells assessed as reduction in cell viability incubated for 72 hr by MTT assay; assay type: functional, cell-based; procedure, shortened: as §1
MDA-MB-231 [6] = experiment: Induction of apoptosis in human MDA-MB-231 cells assessed as decrease in Bcl2 protein expression level incubated for 1 hr by Western blot analysis; assay type: functional, cell-based
[7] = Acute toxicity in Kunming mouse assessed as mortality at 3965 mg/kg, ig observed for 14 days relative to control; assay type: organism-based; details: in vivo, po, read-out: Activity; procedure, shortened: as §3
MDA-MB-231 [8] = experiment: Induction of cell cycle arrest in human MDA-MB-231 cells assessed as cell accumulation at G0/G1 phase incubated for 48 hrs by propidium iodide staining-based flow cytometric analysis; assay type: functional
[9] = Acute toxicity in Kunming mouse assessed as mortality at 4552 mg/kg, ig observed for 14 days relative to control; assay type: organism-based; details: in vivo, po, read-out: Activity; procedure, shortened: as §3
MCF7 = experiment: Antiproliferation activity against human MCF7 cells assessed as reduction in cell viability incubated for 72 hrs by MTT assay; assay type: functional, cell-based; details: MCF7, 72 h; procedure, shortened: as §1
MDA-MB-468 [10] = experiment: Induction of cell cycle arrest in human MDA-MB-468 cells assessed as cell accumulation at G0/G1 phase at 56 uM incubated for 48 hrs by propidium iodide staining-based flow cytometric analysis (reference value: 38.94 %); assay type: functional; procedure, shortened: as §2
MDA-MB-468 [11] = experiment: Induction of apoptosis in human MDA-MB-468 cells assessed as live cells at 14 uM incubated for 48 hrs by annexin-V-FITC staining based flow cytometric method (reference value: 98.5 %); assay type: functional
MDA-MB-468 [12] = experiment: Induction of apoptosis in human MDA-MB-468 cells assessed as early apoptotic cells at 28 uM incubated for 48 hrs by annexin-V-FITC staining based flow cytometric method (reference value: 2.00 %); assay type: functional
MDA-MB-468 [13] = experiment: Antitumour activity against human MDA-MB-468 cells xenografted in BALB/c mouse assessed as reduction in tumour volume at 80 mg/kg, ig measured every 2 days for 21 days relative to control; assay type: functional; design: scale not given: the % may be the effect or the level left
Procedure, shortened: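 Female BALB/c nude mice, 6–8 weeks old, were given subcutaneous flank injections of 1.0×10^7 MDA-MB-468 cells in 0.2 ml PBS. At 100 mm³ tumours they were randomized, five per group. Daily gavage in saline with 0.1% Tween 80 at 80 or 100 mg/kg, or vehicle alone. Tumour volume measured every 2 days and body weight daily. Tumours excised and weighed at day 21.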

MDA-MB-468 [14] = experiment: Induction of apoptosis in human MDA-MB-468 cells assessed as increase in Bax protein expression level incubated for 1 hr by Western blot analysis; assay type: functional, cell-based
Protein smoothened [15] = target: T1, Protein smoothened (Homo sapiens, UniProt Q99835); experiment: Binding affinity to recombinant human Smo receptor assessed as dissociation constant at equilibrium by SPR analysis
MDA-MB-468 [16] = experiment: Induction of apoptosis in human MDA-MB-468 cells assessed as necrotic cells at 28 uM incubated for 48 hrs by annexin-V-FITC staining based flow cytometric method (reference value: 1.52 %); assay type: functional
Protein smoothened [17] = target: T1, Protein smoothened; experiment: Binding affinity to recombinant human Smo receptor assessed as maximum response at equilibrium by SPR analysis
Procedure, shortened: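 Surface plasmon resonance with recombinant Smo protein, run in PBS at a flow rate of 2 μL/s and 4 °C. Analytes were injected at 2.5, 5 and 10 μM. The chip was regenerated with 0.5% SDS:glycine-HCl pH 2.0 (1:1). ka, kd, Rmax, KA and KD came from a global fit of the sensorgrams.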

[18] = Acute toxicity in Kunming mouse assessed as mortality at 3008 mg/kg, ig observed for 14 days relative to control; assay type: organism-based; details: in vivo, po, read-out: Activity; procedure, shortened: as §3
MDA-MB-468 [19] = experiment: Induction of cell cycle arrest in human MDA-MB-468 cells assessed as cell accumulation at G2/M phase at 28 uM incubated for 48 hrs by propidium iodide staining-based flow cytometric analysis (reference value: 26.66 %); assay type: functional; procedure, shortened: as §2
MDA-MB-468 [20] = experiment: Induction of cell cycle arrest in human MDA-MB-468 cells assessed as cell accumulation at G2/M phase incubated for 48 hrs by propidium iodide staining-based flow cytometric analysis; assay type: functional; procedure, shortened: as §2
A549 = experiment: Antiproliferation activity against human A549 cells assessed as reduction in cell viability incubated for 72 hrs by MTT assay; assay type: functional, cell-based; details: A549, 72 h; procedure, shortened: as §1
MDA-MB-468 [21] = experiment: Antiproliferation activity against human MDA-MB-468 cells assessed as reduction in cell viability incubated for 72 hr by MTT assay; assay type: functional, cell-based; details: MDA-MB-468, 72 h; procedure, shortened: as §1

T1 sequence (Q99835 whole entry): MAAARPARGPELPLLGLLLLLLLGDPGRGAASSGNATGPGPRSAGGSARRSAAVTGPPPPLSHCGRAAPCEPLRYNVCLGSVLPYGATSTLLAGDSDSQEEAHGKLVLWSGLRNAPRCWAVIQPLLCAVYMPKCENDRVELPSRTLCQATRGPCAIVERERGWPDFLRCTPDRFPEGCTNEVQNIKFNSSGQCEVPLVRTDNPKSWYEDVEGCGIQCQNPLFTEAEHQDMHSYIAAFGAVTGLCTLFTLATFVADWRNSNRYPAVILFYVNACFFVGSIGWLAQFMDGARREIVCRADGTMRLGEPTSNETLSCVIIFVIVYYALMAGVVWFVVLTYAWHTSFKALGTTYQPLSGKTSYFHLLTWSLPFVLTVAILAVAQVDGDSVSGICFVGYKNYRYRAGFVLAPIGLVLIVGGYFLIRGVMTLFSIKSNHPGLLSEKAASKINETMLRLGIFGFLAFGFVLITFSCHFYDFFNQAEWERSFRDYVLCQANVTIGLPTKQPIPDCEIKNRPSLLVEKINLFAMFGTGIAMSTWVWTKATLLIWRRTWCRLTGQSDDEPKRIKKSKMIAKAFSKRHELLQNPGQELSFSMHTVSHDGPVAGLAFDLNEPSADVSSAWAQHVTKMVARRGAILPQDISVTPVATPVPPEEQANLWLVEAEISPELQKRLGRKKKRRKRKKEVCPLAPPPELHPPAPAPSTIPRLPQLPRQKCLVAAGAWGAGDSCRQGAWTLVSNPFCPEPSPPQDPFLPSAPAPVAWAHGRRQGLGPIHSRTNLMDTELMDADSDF

Compound: O=C(Nc1ccc(Cl)c(-c2nnc3c(Cl)cccn23)c1)c1ccc(Cl)nc1Cl
- IC50 (U-251): 85.2 µM
- inhibition (MDA-MB-468 [1]): Active
- Activity (MDA-MB-468 [2]): 30.69%
- Activity (MDA-MB-468 [3]): 24.1%
- Activity (MDA-MB-468 [4]): 60.3%
- IC50 (T47D): 42.3 µM
- mortality at 336 h [5]: 70%
- IC50 (HeLa): 66.3 µM
- IC50 (AN3-CA): 44.5 µM
- Activity (MDA-MB-231 [6]): Active
- mortality at 336 h [7]: 50%
- Activity (MDA-MB-231 [8]): Dose-dependent effect
- mortality at 336 h [9]: 60%
- IC50 (MCF7): 61.5 µM
- Activity (MDA-MB-468 [10]): 29%
- Activity (MDA-MB-468 [11]): 74.84%
- Activity (MDA-MB-468 [12]): 7.71%
- Activity (MDA-MB-468 [13]): 64.97%
- Activity (MDA-MB-468 [14]): Active
- Kd (Protein smoothened [15]): 0.0103 µM
- Activity (MDA-MB-468 [16]): 9.86%
- Rmax (Protein smoothened [17]): 90.5 RU
- mortality at 336 h [18]: 10%
- Activity (MDA-MB-468 [19]): 39.75%
- Activity (MDA-MB-468 [20]): Dose-dependent effect
- IC50 (A549): 64.9 µM
- IC50 (MDA-MB-468 [21]): 28.6 µM
